{"data": "Results of several laboratories", "BRDT BD2": "Bromodomain testis-specific protein, BD2 (BRDT, Homo sapiens, UniProt Q58F21)", "PTGS2": "Prostaglandin G/H synthase 2 (PTGS2, Homo sapiens, UniProt P35354)", "DYRK3": "Dual specificity tyrosine-phosphorylation-regulated kinase 3 (DYRK3, Homo sapiens, UniProt O43781)", "DYRK1B": "Dual specificity tyrosine-phosphorylation-regulated kinase 1B (DYRK1B, Homo sapiens, UniProt Q9Y463)", "CREBBP bromodomain": "CREB-binding protein, bromodomain (CREBBP, Homo sapiens, UniProt Q92793)"}
{"SMILES": "N=C(N)NCCC[C@H](NC(=O)[C@H](CC(=O)O)NC(=O)[C@H](Cc1c[nH]c2ccccc12)NC(=O)[C@H](CCCNC(=N)N)NC(=O)[C@@H](N)Cc1ccccc1)C(=O)N[C@@H](Cc1ccccc1)C(=O)NCC(=O)O", "target": "Melanocyte-stimulating hormone receptor (Mc1r, Mus musculus, UniProt Q01727)", "assay": "cAMP, agonist", "system": "HEK293", "quantity": "Emax", "result": "30%"}
{"SMILES": "NS(=O)(=O)c1ccc(Nc2nc(-c3ccc(F)cc3)c3ccccc3n2)cc1", "target": "BRDT BD2", "assay": "binding, competition with immobilised ligand", "setting": "1 µM", "quantity": "remaining binding", "result": "4%"}
{"SMILES": "O=c1cc(-c2ccc(O)cc2)oc2cc(O)cc(O)c12", "target": "PTGS2", "assay": "enzyme activity, inhibitor", "setting": "0.12 µg/mL", "quantity": "inhibition", "result": "3.07%"}
{"SMILES": "COc1cccc(Nc2nc3cc(C(=O)O)ccc3c3cnccc23)c1", "target": "DYRK3", "assay": "enzyme activity, inhibitor, radiometric", "setting": "1 µM", "quantity": "remaining activity", "result": "2%"}
{"SMILES": "Cc1ccc(C(=O)Nc2ccc(CN3CCN(C)CC3)c(C(F)(F)F)c2)cc1C#Cc1cnc2cccnn12", "target": "Cyclin-dependent kinase-like 5 (CDKL5, Homo sapiens, UniProt O76039)", "assay": "enzyme activity", "setting": "23.5 nM", "quantity": "remaining activity", "result": "100%"}
{"SMILES": "O=C(O)c1ccc2c(c1)nc(Nc1ccccc1)c1ccncc12", "target": "DYRK1B", "assay": "enzyme activity, inhibitor, radiometric", "setting": "1 µM", "quantity": "remaining activity", "result": "73%"}
{"SMILES": "C[S+]([O-])c1ccc(-c2nc(-c3ccncc3)c(-c3ccc(F)cc3)[nH]2)cc1 (centres unmarked)", "target": "Transcription intermediary factor 1-beta (TRIM28, Homo sapiens, UniProt Q13263)", "assay": "thermal stability, DSF", "setting": "10 µM", "quantity": "ΔTm", "result": "1.43 °C"}
{"SMILES": "COc1ccc(-c2cc(=O)c3c(O)cc(O[C@@H]4O[C@H](CO)[C@@H](O)[C@H](O)[C@H]4O)cc3o2)cc1O", "target": "PTGS2", "assay": "enzyme activity, inhibitor", "setting": "31.25 µg/mL", "quantity": "inhibition", "result": "100%"}
{"SMILES": "O=C(O)c1ccc2c(c1)nc(Nc1ccc3ccccc3c1)c1ccncc12", "target": "DYRK1B", "assay": "enzyme activity, inhibitor, radiometric", "setting": "1 µM", "quantity": "remaining activity", "result": "84%"}
{"SMILES": "C=C[C@@]1(C)C=C2CC[C@@H]3[C@](C)(CCC[C@@]3(C)C(=O)O)[C@H]2CC1", "target": "PTGS2", "assay": "enzyme activity, inhibitor", "setting": "0.24 µg/mL", "quantity": "inhibition", "result": "0%"}
{"SMILES": "Cc1cc2c(cc1N1C(=O)c3cccc4c(Cl)ccc(c34)C1=O)n(C)c(=O)n2C", "target": "BRDT BD2", "assay": "thermal stability, DSF", "setting": "10 µM", "quantity": "ΔTm", "result": "-1 °C"}
{"SMILES": "COc1cc(/C=C/C(=O)CC(=O)/C=C/c2ccc(O)c(OC)c2)ccc1O", "target": "Rho-associated protein kinase 2 (Rock2, Rattus norvegicus, UniProt Q62868)", "assay": "enzyme activity, inhibitor", "setting": "1 µM", "quantity": "activity vs control", "result": "90%"}
{"SMILES": "O=C(O)c1ccc2c(c1)nc(Nc1ccc(Cl)cc1)c1ncncc12", "target": "DYRK3", "assay": "enzyme activity, inhibitor, radiometric", "setting": "1 µM", "quantity": "remaining activity", "result": "9%"}
{"SMILES": "Cc1cnc(Nc2ccc(OCCN3CCCC3)cc2)nc1Nc1cccc(S(=O)(=O)NC(C)(C)C)c1", "target": "BRDT BD2", "assay": "thermal stability, DSF", "setting": "10 µM", "quantity": "ΔTm", "result": "2.69 °C"}
{"SMILES": "Cn1cc(C(=O)Nc2cccc(C(=O)O)c2)ccc1=O", "target": "CREBBP bromodomain", "assay": "thermal stability, DSF", "setting": "100 µM", "quantity": "ΔTm", "result": "1.9 °C"}
{"SMILES": "O=C(O)c1ccc2c(c1)nc(NCCc1cccc(Cl)c1)c1ccncc12", "target": "DYRK3", "assay": "enzyme activity, inhibitor, radiometric", "setting": "1 µM", "quantity": "remaining activity", "result": "5%"}
{"SMILES": "COC(=O)c1ccc(O)cc1", "target": "PTGS2", "assay": "enzyme activity, inhibitor", "setting": "0.49 µg/mL", "quantity": "inhibition", "result": "0%"}
{"SMILES": "CCN1CCN(Cc2ccc(NC(=O)c3ccc(C)c(Oc4ccnc5[nH]ccc45)c3)cc2C(F)(F)F)CC1", "target": "Inositol-tetrakisphosphate 1-kinase (Homo sapiens, UniProt Q13572)", "assay": "target engagement in cells, inhibitor, chemoproteomics", "system": "Huh-7", "setting": "1 µM", "quantity": "inhibition", "result": "-10.6%"}
{"SMILES": "O=C(O)c1ccc2c(c1)nc(NCCc1ccccc1)c1ncncc12", "target": "DYRK3", "assay": "enzyme activity, inhibitor, radiometric", "setting": "1 µM", "quantity": "remaining activity", "result": "25%"}
{"SMILES": "Cc1cc2c(NC(=O)c3cccc(C(=O)O)c3)cccc2nn1", "target": "CREBBP bromodomain", "assay": "thermal stability, DSF", "setting": "100 µM", "quantity": "ΔTm", "result": "4 °C"}
{"SMILES": "O=c1cc(-c2ccc(O)c(O)c2)oc2cc(O)cc(O)c12", "target": "PTGS2", "assay": "enzyme activity, inhibitor", "setting": "0.12 µg/mL", "quantity": "inhibition", "result": "21.6%"}
{"SMILES": "O=C(O)c1ccc2c(c1)nc(Nc1ccc(F)c(Cl)c1)c1ccncc12", "target": "DYRK1B", "assay": "enzyme activity, inhibitor, radiometric", "setting": "1 µM", "quantity": "remaining activity", "result": "22%"}
{"SMILES": "Oc1ccc(-c2nc(-c3ccncc3)c(-c3ccc(F)cc3)[nH]2)cc1", "target": "Bromodomain and WD repeat-containing protein 1, BD2 (BRWD1, Homo sapiens, UniProt Q9NSI6)", "assay": "thermal stability, DSF", "setting": "10 µM", "quantity": "ΔTm", "result": "-0.73 °C"}
{"SMILES": "Nc1ncnc2occ(-c3ccc(NC(=O)Nc4cc(C(F)(F)F)ccc4F)cc3)c12", "target": "Mitogen-activated protein kinase kinase kinase 15 (MAP3K15, Homo sapiens, UniProt Q6ZN16)", "assay": "cell-free assay, inhibitor", "setting": "20 µM", "quantity": "remaining signal", "result": "39%"}
{"SMILES": "CN(C)C1CCN(CC#Cc2nn(C3CCCC3)c3nc(NCc4ccccc4)ncc23)C1 (centres unmarked)", "target": "Serine/threonine-protein kinase PAK 1 (PAK1, Homo sapiens, UniProt Q13153)", "assay": "enzyme activity, inhibitor, FRET", "setting": "0.1 µM", "quantity": "inhibition", "result": "2%"}
{"SMILES": "O=C(NCCCNc1nc(Nc2cccc(NC(=O)N3CCCC3)c2)ncc1C1CC1)C1CCC1", "target": "NUAK family SNF1-like kinase 1 (NUAK1, Homo sapiens, UniProt O60285)", "assay": "enzyme activity, inhibitor, radiometric", "setting": "1 µM", "quantity": "remaining activity", "result": "51%"}
{"SMILES": "COc1ccc2c(c1)c(CC(=O)O)c(C(F)(F)F)n2C(=O)c1ccc(Cl)cc1", "target": "PTGS2", "assay": "enzyme activity, inhibitor", "quantity": "kinact/KI", "result": "13000 M⁻¹ s⁻¹"}
{"SMILES": "N#Cc1cccc(Nc2nc3cc(C(=O)O)ccc3c3cnccc23)c1", "target": "DYRK1B", "assay": "enzyme activity, inhibitor, radiometric", "setting": "1 µM", "quantity": "remaining activity", "result": "10%"}
{"SMILES": "O=C(O)c1ccc(O)cc1", "target": "PTGS2", "assay": "enzyme activity, inhibitor", "setting": "1.95 µg/mL", "quantity": "inhibition", "result": "41.7%"}
